Reference: ChEMBL document CHEMBL5329163, “N-Acylsulfonamide: a valuable moiety to design new sulfa drug analogues” (RSC Med Chem, 2023)
Values after ≈ are worked out from the molar mass of the structure shown. Active and inactive are the calls of the source. No cut-off for these calls is given here.

Assays:
Escherichia coli [1] = experiment: Antibacterial activity against Escherichia coli ATCC 8739 assessed as inhibition of bacterial growth at 1 to 256 ug/ml incubated for 24 hrs by resazurin dye based broth microdilution method; type: functional, organism-based; conditions: dose 1-256 µg/ml
Summary of the method: (§1)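 CLSI broth microdilution in cation-adjusted Mueller Hinton broth, pH 7.4 (±0.2). Compounds dissolved in DMSO at 25.6 mg mL⁻¹ (stock), diluted to 1–256 µg mL⁻¹. Inoculum 5 × 10⁵ CFU mL⁻¹ final; 24 h at 37 °C, static. Resazurin 0.015% then added, 2–4 h more; wells staying blue read as above MIC. Sulfacetamide reference.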

Pseudomonas aeruginosa [2] = experiment: Antibacterial activity against Pseudomonas aeruginosa ATCC 27853 assessed as inhibition of bacterial growth at 1 to 256 ug/ml incubated for 24 hrs by resazurin dye based broth microdilution method; type: functional, organism-based; conditions: dose 1-256 µg/ml; summary of the method: as §1
Bacillus subtilis [3] = experiment: Antibacterial activity against Bacillus subtilis ATCC 6051 assessed as inhibition of bacterial growth at 1 to 256 ug/ml incubated for 24 hrs by resazurin dye based broth microdilution method; type: functional, organism-based; conditions: dose 1-256 µg/ml; summary of the method: as §1
Staphylococcus aureus [4] = experiment: Antibacterial activity against Staphylococcus aureus CIP 107093 assessed as inhibition of bacterial growth at 1 to 256 ug/ml incubated for 24 hrs by resazurin dye based broth microdilution method; type: functional, organism-based; conditions: dose 1-256 µg/ml; summary of the method: as §1
Escherichia coli [5] = experiment: Antibacterial activity against Escherichia coli ATCC 8739 assessed as inhibition of bacterial growth incubated for 24 hrs by resazurin dye based broth microdilution method; type: functional; summary of the method: as §1
Pseudomonas aeruginosa [6] = experiment: Antibacterial activity against Pseudomonas aeruginosa ATCC 27853 assessed as inhibition of bacterial growth incubated for 24 hrs by resazurin dye based broth microdilution method; type: functional; summary of the method: as §1
Bacillus subtilis [7] = experiment: Antibacterial activity against Bacillus subtilis ATCC 6051 assessed as inhibition of bacterial growth incubated for 24 hrs by resazurin dye based broth microdilution method; type: functional; summary of the method: as §1
Staphylococcus aureus [8] = experiment: Antibacterial activity against Staphylococcus aureus CIP 107093 assessed as inhibition of bacterial growth incubated for 24 hrs by resazurin dye based broth microdilution method; type: functional; summary of the method: as §1
Escherichia coli [9] = experiment: Antibiofilm activity against Escherichia coli ATCC 8739 assessed as inhibition of biofilm formation at 0.5 times of MIC by crystal violet staining based analysis relative to control; type: functional
Summary of the method: (§2)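 Overnight cultures inoculated into fresh LB with compound at ½ MIC and grown 24 h at 37 °C, static. Growth read at 580 nm. Medium discarded, wells rinsed with distilled water, stained with 0.1% crystal violet, dye solubilized in 30% acetic acid, OD 595 nm; uninoculated-control staining subtracted. At least three independent replicates, mean ± SEM; one-way ANOVA with Dunnett test.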

Pseudomonas aeruginosa [10] = experiment: Antibiofilm activity against Pseudomonas aeruginosa ATCC 27853 assessed as inhibition of biofilm formation at 0.5 times of MIC by crystal violet staining based analysis relative to control; type: functional; summary of the method: as §2
HaCaT = experiment: Cytotoxicity against human HaCaT cells incubated for 24 hrs by CyQuant LDH assay; type: toxicity, cell-based
Summary of the method: (§3)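 HaCaT (10% FCS) or Caco-2 (20% FCS) grown in DMEM with 1% penicillin–streptomycin, 37 °C, 5% CO₂. Seeded in 24-well plates, grown 72 h, rinsed with PBS, then exposed 24 h to compounds at MIC and ½ MIC in fresh DMEM. LDH release measured. Untreated and damaged-cell controls; two independent assays, at least 2 replicates, mean ± SEM.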

Caco-2 = experiment: Cytotoxicity against human Caco-2 cells incubated for 24 hrs by CyQuant LDH assay; type: toxicity, cell-based; conditions: caco-2, 24 h; summary of the method: as §3

In the case of `CC(=O)Nc1ccc(S(=O)(=O)NC(=O)c2ccc([N+](=O)[O-])cc2)cc1`, the Activity (Escherichia coli [1]) is reported as “inactive”, the Activity (Pseudomonas aeruginosa [2]) is reported as “inactive” and the Activity (Bacillus subtilis [3]) is reported as “inactive”. For the same compound, the Activity (Staphylococcus aureus [4]) was “inactive”.
`Nc1ccc(S(=O)(=O)NC(=O)c2ccc(Cl)cc2Cl)cc1` was tested, and the MIC (Escherichia coli [5]) was > 256 µg/mL, the MIC (Pseudomonas aeruginosa [6]) was > 256 µg/mL and the MIC (Bacillus subtilis [7]) was > 256 µg/mL. The MIC (Staphylococcus aureus [8]) was > 256 µg/mL.
For `Nc1ccc(S(=O)(=O)NC(=O)c2ccccc2)cc1` [SULFABENZAMIDE], the MIC (Escherichia coli [5]) was 32 µg/mL (≈ 116 µM), the MIC (Pseudomonas aeruginosa [6]) was > 256 µg/mL and the MIC (Bacillus subtilis [7]) was 128 µg/mL (≈ 463 µM). The MIC (Staphylococcus aureus [8]) was > 256 µg/mL, the “inhibition (INH)” value (Escherichia coli [9]) was 30% and the “inhibition (INH)” value (Pseudomonas aeruginosa [10]) was 14%. For the same compound, the Activity (HaCaT) was “Non-Toxic” and the Activity (Caco-2) was “Non-Toxic”.
In the case of `CC(=O)Nc1ccc(S(=O)(=O)NC(=O)c2ccccc2)cc1`, the Activity (Escherichia coli [1]) is reported as “inactive”, the Activity (Pseudomonas aeruginosa [2]) is reported as “inactive” and the Activity (Bacillus subtilis [3]) is reported as “inactive”. For the same compound, the Activity (Staphylococcus aureus [4]) was “inactive”.
For `CC(=O)Nc1ccc(S(=O)(=O)NC(=O)c2ccc(Cl)cc2Cl)cc1`, the Activity (Escherichia coli [1]) was “inactive”, the Activity (Pseudomonas aeruginosa [2]) was “inactive” and the Activity (Bacillus subtilis [3]) was “inactive”. For the same compound, the Activity (Staphylococcus aureus [4]) was “inactive”.
With `COc1cc(C(=O)NS(=O)(=O)c2ccc(N)cc2)ccc1[N+](=O)[O-]` the MIC (Escherichia coli [5]) was > 256 µg/mL, the MIC (Pseudomonas aeruginosa [6]) was > 256 µg/mL and the MIC (Bacillus subtilis [7]) was > 256 µg/mL. The MIC (Staphylococcus aureus [8]) was > 256 µg/mL.
For `COc1ccccc1C(=O)NS(=O)(=O)c1ccc(NC(C)=O)cc1`, the Activity (Escherichia coli [1]) was “inactive”, the Activity (Pseudomonas aeruginosa [2]) was “inactive” and the Activity (Bacillus subtilis [3]) was “inactive”. The Activity (Staphylococcus aureus [4]) was “inactive”.
For `CC(=O)Nc1ccc(S(=O)(=O)NC(C)=O)cc1`, the Activity (Escherichia coli [1]) was “inactive”, the Activity (Pseudomonas aeruginosa [2]) was “inactive” and the Activity (Bacillus subtilis [3]) was “inactive”. For the same compound, the Activity (Staphylococcus aureus [4]) was “inactive”.
`Nc1ccc(S(=O)(=O)NC(=O)c2ccc(C(F)(F)F)cc2)cc1` was tested, and the MIC (Escherichia coli [5]) was > 256 µg/mL, the MIC (Pseudomonas aeruginosa [6]) was > 256 µg/mL and the MIC (Bacillus subtilis [7]) was > 256 µg/mL. The MIC (Staphylococcus aureus [8]) was > 256 µg/mL.
`COc1cccc(C(=O)NS(=O)(=O)c2ccc(NC(C)=O)cc2)c1` was tested, and the Activity (Escherichia coli [1]) was “inactive”, the Activity (Pseudomonas aeruginosa [2]) was “inactive” and the Activity (Bacillus subtilis [3]) was “inactive”. The Activity (Staphylococcus aureus [4]) was “inactive”.
With `Nc1ccc(S(=O)(=O)NC(=O)c2ccc([N+](=O)[O-])cc2)cc1` the MIC (Escherichia coli [5]) was > 256 µg/mL, the MIC (Pseudomonas aeruginosa [6]) was > 256 µg/mL and the MIC (Bacillus subtilis [7]) was 256 µg/mL (≈ 797 µM). The MIC (Staphylococcus aureus [8]) was > 256 µg/mL.
With `CC(=O)NS(=O)(=O)c1ccc(N)cc1` [SULFACETAMIDE] the MIC (Escherichia coli [5]) was 32 µg/mL (≈ 149 µM), the MIC (Pseudomonas aeruginosa [6]) was > 256 µg/mL and the MIC (Bacillus subtilis [7]) was 128 µg/mL (≈ 597 µM). For the same compound, the MIC (Staphylococcus aureus [8]) was 256 µg/mL (≈ 1190 µM), the Activity (HaCaT) was “Non-Toxic” and the Activity (Caco-2) was “Non-Toxic”.
`COc1ccccc1C(=O)NS(=O)(=O)c1ccc(N)cc1` was tested, and the MIC (Escherichia coli [5]) was 256 µg/mL (≈ 836 µM), the MIC (Pseudomonas aeruginosa [6]) was > 256 µg/mL and the MIC (Bacillus subtilis [7]) was 64 µg/mL (≈ 209 µM). For the same compound, the MIC (Staphylococcus aureus [8]) was 256 µg/mL (≈ 836 µM), the Activity (Escherichia coli [9]) was “Active” and the Activity (Pseudomonas aeruginosa [10]) was “Active”. The Activity (HaCaT) was “Non-Toxic” and the Activity (Caco-2) was “Non-Toxic”.
`CC(=O)Nc1ccc(S(=O)(=O)NC(=O)c2ccc(C(F)(F)F)cc2)cc1` was tested, and the Activity (Escherichia coli [1]) was “inactive”, the Activity (Pseudomonas aeruginosa [2]) was “inactive” and the Activity (Bacillus subtilis [3]) was “inactive”. For the same compound, the Activity (Staphylococcus aureus [4]) was “inactive”.
For `Nc1ccc(S(=O)(=O)NC(=O)c2cc(F)c(F)c(F)c2)cc1`, the MIC (Escherichia coli [5]) was > 256 µg/mL, the MIC (Pseudomonas aeruginosa [6]) was > 256 µg/mL and the MIC (Bacillus subtilis [7]) was > 256 µg/mL. The MIC (Staphylococcus aureus [8]) was > 256 µg/mL.
`COc1cccc(C(=O)NS(=O)(=O)c2ccc(N)cc2)c1` was tested, and the MIC (Escherichia coli [5]) was 32 µg/mL (≈ 104 µM), the MIC (Pseudomonas aeruginosa [6]) was > 256 µg/mL and the MIC (Bacillus subtilis [7]) was 256 µg/mL (≈ 836 µM). For the same compound, the MIC (Staphylococcus aureus [8]) was > 256 µg/mL, the “inhibition (INH)” value (Escherichia coli [9]) was 42% and the “inhibition (INH)” value (Pseudomonas aeruginosa [10]) was 23%. For the same compound, the Activity (HaCaT) was “Non-Toxic” and the Activity (Caco-2) was “Non-Toxic”.
With `CC(=O)Nc1ccc(S(=O)(=O)NC(=O)c2cc(F)c(F)c(F)c2)cc1` the Activity (Escherichia coli [1]) was “inactive”, the Activity (Pseudomonas aeruginosa [2]) was “inactive” and the Activity (Bacillus subtilis [3]) was “inactive”. For the same compound, the Activity (Staphylococcus aureus [4]) was “inactive”.
For `COc1cc(C(=O)NS(=O)(=O)c2ccc(NC(C)=O)cc2)ccc1[N+](=O)[O-]`, the Activity (Escherichia coli [1]) was “inactive”, the Activity (Pseudomonas aeruginosa [2]) was “inactive” and the Activity (Bacillus subtilis [3]) was “inactive”. For the same compound, the Activity (Staphylococcus aureus [4]) was “inactive”.
